Data set [1] is described as follows: Cytotoxicity against human Raji cells assessed as cell viability at 0.32 nmol after 48 hrs by trypan blue assay. Format: cell-based. Conditions: read-out: Activity. An outline of the steps: (§1)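 Raji cells grown to 10^6 cells/mL, pelleted, and resuspended in RPMI 1640 with 10% FCS. Medium held 4 mM n-butyric acid, 32 pmol TPA (20 ng/mL, in DMSO) and test compound in DMSO. Incubated 48 h at 37 °C. Cell number and viability counted by hemocytometer with Trypan Blue; at least 60% survival required for a valid result.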

Data set [2] relates to Radical scavenging activity. The data set is described as follows: Antioxidant activity assessed as DPPH radical scavenging activity. In kind it is functional. An outline of the steps:
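Test compound in ethanol mixed with 2 mL of 0.1 mM DPPH solution; held 30 min at room temperature, then absorbance at 520 nm read. EC50 estimated by probit transformation; IC50 as mean ± SD of five replicates.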

Data set [3] relates to Raji. The data set is described as follows: Inhibition of TPA-induced EBV-early antigen activation in human Raji cells at 3.2 nmol after 48 hrs relative to TPA. Format: cell-based. To be noted: human gammaherpesvirus 4. On the set-up: scale not given: the % may be the effect or the level left. An outline of the steps:
(§2)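 Raji cells at 10^6 cells/mL were resuspended in RPMI 1640 with 10% FCS. Induction used 4 mM n-butyric acid plus 32 pmol TPA (20 ng/mL), with test compound added in DMSO. After 48 h at 37 °C, EA-positive cells were scored blind, at least 500 cells per assay. Activation is expressed as % of TPA-only control (100%) ± SD.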

Data set [4] in a line: Cytotoxicity against human Raji cells assessed as cell viability at 32 nmol after 48 hrs by trypan blue assay. Conditions: read-out: Activity. In kind it is cell-based. A digest of the protocol:
as §1

Data set [5] in a line: Cytotoxicity against human Raji cells assessed as cell viability at 3.2 nmol after 48 hrs by trypan blue assay. To be noted: read-out: Activity. In kind it is cell-based. A digest of the protocol:
as §1

The subject of data set [6] is Raji. The data set is described as follows: Inhibition of TPA-induced EBV-early antigen activation in human Raji cells at 16 nmol after 48 hrs relative to TPA. Conditions: human gammaherpesvirus 4. In kind it is cell-based. On the set-up: scale not given: the % may be the effect or the level left. An outline of the steps:
as §2

A short description of data set [7]: Cytotoxicity against human Raji cells assessed as cell viability at 16 nmol after 48 hrs by trypan blue assay. Format: cell-based. Conditions: read-out: Activity. A digest of the protocol:
as §1

In data set [8] the test system is Raji. The data set is described as follows: Inhibition of TPA-induced EBV-early antigen activation in human Raji cells at 0.32 nmol after 48 hrs relative to TPA. In kind it is cell-based. Also noted: scale not given: the % may be the effect or the level left. To be noted: human gammaherpesvirus 4. An outline of the steps: as §2
Data set [9] relates to Raji. The data set is described as follows: Inhibition of TPA-induced EBV-early antigen activation in human Raji cells at 32 nmol after 48 hrs relative to TPA. On the set-up: scale not given: the % may be the effect or the level left. To be noted: human gammaherpesvirus 4. In kind it is cell-based. An outline of the steps: as §2

Eight molecules from ChEMBL document CHEMBL1158902, “Polyprenylated benzophenones from Garcinia assigu and their potential cancer chemopreventive activities” (J Nat Prod, 2003) can be followed below.

For `COc1cc(C(=O)C2=C3OC(C)(C)[C@@H](CC=C(C)C)C[C@@]34C[C@@H](CC=C(C)C)C(C)(C)[C@@](CC=C(C)C)(C2=O)C4=O)ccc1O`, in [1], the viability at 48 h, 0.32 nmol was over 80%. Besides, in data set [2], the IC50 is over 100 µM. Moreover, the Activity in the data set on Raji [3] was 89%; in the data set on Raji [6], 60.1%; with Raji [8] it was 100%; with Raji [9], 18.5%. Besides, the viability at 48 h, 32 nmol in data set [4] was determined as 60%. The viability at 48 h, 3.2 nmol in data set [5] is over 80%. In data set [7], the viability at 48 h, 16 nmol was over 80%.
Consider `CC(C)=CC[C@@H]1C[C@@]2(CC=C(C)C)C(=O)[C@](CC=C(C)C)(C(=O)C(C(=O)c3ccccc3)=C2O)C1(C)C` [CLUSIANONE], for which the viability at 48 h, 0.32 nmol in data set [1] was over 80%. Further, the 50% inhibitory concentration (IC50) in data set [2] was over 100 µM. Further, the Activity is 87.7% in the data set with Raji [3], 53.7% in the data set with Raji [6], 100% in the data set on Raji [8] and 17.4% in the data set on Raji [9]. Besides, the viability at 48 h, 32 nmol in data set [4] was 60%. Also, the viability at 48 h, 3.2 nmol in data set [5] was over 80%. Further, the viability at 48 h, 16 nmol in data set [7] is over 80%.
With `CC1(C)[C@@H](O)CC[C@]2(C)[C@H]3C(=O)C=C4[C@@H]5C[C@@](C)(C(=O)O)CC[C@]5(C)CC[C@@]4(C)[C@]3(C)CC[C@@H]12` [ENOXOLONE], the Activity with Raji [3] stood at 100%; in the data set on Raji [6], 54.3%; in the data set with Raji [8], 100%; in the data set on Raji [9], 15.6%. The viability at 48 h, 32 nmol in data set [4] is over 80%. In data set [5], the viability at 48 h, 3.2 nmol is over 80%. Besides, the viability at 48 h, 16 nmol in [7] is over 80%.
For the molecule `C=C(C)[C@@H](CC=C(C)C)C[C@@]12C[C@@H](CC=C(C)C)C(C)(C)[C@@](CC=C(C)C)(C(=O)C(C(=O)c3ccc(O)c(O)c3)=C1O)C2=O` [GARCINOL], in data set [1], the viability at 48 h, 0.32 nmol is over 80%. The IC50 in data set [2] came out at 10.2 µM. In addition, the Activity with Raji [3] was determined as 84.9%; with Raji [6] it was 47%; in the data set with Raji [8] it was 100%; in the data set with Raji [9] it was 14.4%. Moreover, the viability at 48 h, 32 nmol in [4] was 60%. In addition, the viability at 48 h, 3.2 nmol in [5] is over 80%. In [7], the viability at 48 h, 16 nmol was over 80%.
For VITAMIN E, the 50% inhibitory concentration (IC50) in data set [2] turned out to be 22.8 µM.
Take `CC(C)=CC[C@H]1C[C@@]23C[C@@H](CC=C(C)C)C(C)(C)[C@@](CC=C(C)C)(C(=O)C(C(=O)c4ccc(O)c(O)c4)=C2OC1(C)C)C3=O` [CAMBOGIN]: in [1], the viability at 48 h, 0.32 nmol is over 80%. Besides, the IC50 in data set [2] was determined as 13.3 µM. Moreover, the Activity worked out at 87.1% with Raji [3], 56% in the data set on Raji [6], 100% with Raji [8] and 17.7% in the data set with Raji [9]. The viability at 48 h, 32 nmol in data set [4] is 60%. For the same molecule, the viability at 48 h, 3.2 nmol in data set [5] is over 80%. Also, the viability at 48 h, 16 nmol in [7] was over 80%.
Take `O=C(c1ccc(O)c(O)c1)c1c(O)cc(O)cc1O` [MACLURIN]: the viability at 48 h, 0.32 nmol in data set [1] was over 80%. In addition, the Activity came to 80.2% in the data set on Raji [3], 52.7% in the data set with Raji [6], 94.3% in the data set on Raji [8] and 0% in the data set with Raji [9]. For the same molecule, the viability at 48 h, 32 nmol in data set [4] amounted to 70%. Besides, the viability at 48 h, 3.2 nmol in data set [5] was over 80%. In addition, the viability at 48 h, 16 nmol in data set [7] was over 80%.
`C=C(C)[C@@H](CC=C(C)C)C[C@@]12C[C@@H](CC=C(C)C)C(C)(C)[C@@](CC=C(C)C)(C(=O)C(C(=O)c3ccc(O)c(OC)c3)=C1O)C2=O`: the viability at 48 h, 0.32 nmol in data set [1] is over 80%. The IC50 in [2] is over 100 µM. Also, the Activity with Raji [3] worked out at 88.1%; in the data set with Raji [6], 54.9%; with Raji [8], 100%; with Raji [9], 19.7%. Besides, the viability at 48 h, 32 nmol in [4] turned out to be 60%. For the same molecule, the viability at 48 h, 3.2 nmol in data set [5] was over 80%. Besides, the viability at 48 h, 16 nmol in data set [7] is over 80%.

What is called IC50 is the concentration at which inhibition is half-maximal.
